Active and inactive are the calls of the source. No cut-off for these calls is given here.
Key:
[1] = molecular target: T1, DNA topoisomerase 1 (Homo sapiens) (UniProt P11387); test: Inhibition of recombinant TOP1 (unknown origin) at 1 uM using 3'-[32P]-labeled 117 bp DNA oligonucleotides as substrate incubated for 20 mins by PAGE analysis relative to CPT
T1 sequence (whole entry): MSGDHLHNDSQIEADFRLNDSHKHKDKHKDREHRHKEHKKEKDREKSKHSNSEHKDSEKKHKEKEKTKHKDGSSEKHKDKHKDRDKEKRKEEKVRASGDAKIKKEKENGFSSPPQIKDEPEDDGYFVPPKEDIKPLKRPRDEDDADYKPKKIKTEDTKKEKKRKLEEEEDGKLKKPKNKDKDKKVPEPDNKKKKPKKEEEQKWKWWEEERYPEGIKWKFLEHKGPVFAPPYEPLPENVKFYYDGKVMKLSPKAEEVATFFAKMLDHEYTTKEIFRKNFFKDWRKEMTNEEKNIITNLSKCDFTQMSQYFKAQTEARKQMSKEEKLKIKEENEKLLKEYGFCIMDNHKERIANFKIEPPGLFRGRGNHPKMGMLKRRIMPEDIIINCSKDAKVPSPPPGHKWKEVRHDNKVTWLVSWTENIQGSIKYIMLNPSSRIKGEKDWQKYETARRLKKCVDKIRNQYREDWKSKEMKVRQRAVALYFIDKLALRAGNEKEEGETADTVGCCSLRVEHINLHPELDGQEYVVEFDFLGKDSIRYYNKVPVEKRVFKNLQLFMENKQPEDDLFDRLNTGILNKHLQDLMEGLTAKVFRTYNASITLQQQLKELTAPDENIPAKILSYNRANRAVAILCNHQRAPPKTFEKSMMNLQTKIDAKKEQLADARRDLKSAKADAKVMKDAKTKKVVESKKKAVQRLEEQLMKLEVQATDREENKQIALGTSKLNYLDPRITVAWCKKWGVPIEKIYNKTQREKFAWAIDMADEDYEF
Outline: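 3'-[32P]-labeled 117 bp oligonucleotide (~2 nM) with recombinant TOP1 and compound, 25 °C, 20 min. Buffer: 10 mM Tris-HCl pH 7.5, 50 mM KCl, 5 mM MgCl2, 0.1 mM EDTA, BSA. Stopped with 0.5% SDS and run on 20% denaturing PAGE with phosphorimaging.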

[2] = molecular target: Tyrosyl-DNA phosphodiesterase 1 (Homo sapiens, UniProt Q9NUW8); test: Inhibition of TDP1 (unknown origin) using 5'-FAM-AGGATCTAAAAGACTT-BHQ-3' as substrate at 100 uM measured after 30 mins by fluorescence assay relative to control
Tyrosyl-DNA phosphodiesterase 1, sequence (Q9NUW8 whole entry): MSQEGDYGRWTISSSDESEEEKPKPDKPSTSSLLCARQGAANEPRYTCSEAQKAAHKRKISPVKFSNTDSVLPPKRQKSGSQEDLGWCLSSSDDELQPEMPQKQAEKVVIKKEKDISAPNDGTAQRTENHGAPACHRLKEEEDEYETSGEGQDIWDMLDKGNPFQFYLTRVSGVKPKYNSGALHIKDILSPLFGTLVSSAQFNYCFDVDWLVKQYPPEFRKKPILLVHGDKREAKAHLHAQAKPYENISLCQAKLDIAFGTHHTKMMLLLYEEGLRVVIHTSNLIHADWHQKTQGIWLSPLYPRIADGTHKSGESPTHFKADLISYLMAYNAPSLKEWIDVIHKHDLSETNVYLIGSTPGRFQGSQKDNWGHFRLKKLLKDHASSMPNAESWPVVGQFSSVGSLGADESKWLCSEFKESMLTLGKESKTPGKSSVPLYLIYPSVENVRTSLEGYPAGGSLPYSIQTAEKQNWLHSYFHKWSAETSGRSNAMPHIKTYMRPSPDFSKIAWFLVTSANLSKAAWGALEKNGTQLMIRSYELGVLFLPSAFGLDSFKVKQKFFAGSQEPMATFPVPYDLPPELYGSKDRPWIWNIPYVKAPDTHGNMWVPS

MCF7 [3] = test: Cytotoxicity against human MCF-7 cells assessed as cell growth inhibition after 72 hrs by MTT assay; type: functional
Outline: (§1)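 Compounds predissolved in DMSO, tested in a five-dose series from 0.01 to 100 µM for 72 h, then read by MTT. Percent viability inhibition is taken against control, and GI50 is fitted by nonlinear regression.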

HCT-116 = test: Cytotoxicity against human HCT-116 cells assessed as cell growth inhibition after 72 hrs by MTT assay; type: functional
Outline: (§2)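 Cells kept in RPMI 1640 or DMEM with 10% FBS at 37 °C, 5% CO2. Compounds predissolved in DMSO, tested in a five-dose series from 0.01 to 100 µM for 72 h, then read by MTT. Percent viability inhibition is taken against control, and GI50 is fitted by nonlinear regression.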

MCF7 [4] = test: Cytotoxicity against human MCF-7/TDP1 cells assessed as cell growth inhibition after 72 hrs by MTT assay; type: functional
Outline: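 MCF-7/TDP1 is a TDP1-overexpressing line made by transfecting parental MCF-7, grown in RPMI 1640 or DMEM with 10% FBS at 37 °C, 5% CO2. DMSO-dissolved compounds tested at five doses from 0.01 to 100 µM, read by MTT. GI50 (mean ± SD, at least three repeats) fitted by nonlinear regression against control.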

A549 = test: Cytotoxicity against human A549 cells assessed as cell growth inhibition after 72 hrs by MTT assay; type: functional; outline: as §2
DU-145 = test: Cytotoxicity against human DU145 cells assessed as cell growth inhibition after 72 hrs by MTT assay; type: functional; outline: as §1
[5] = Resistance index,ratio of GI50 for growth inhibition of human MCF-7/TDP1 cells to GI50 for growth inhibition of human MCF-7 cells; type: functional
Outline: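 Resistance index is the MTT GI50 in TDP1-overexpressing MCF-7/TDP1 (transfected MCF-7) divided by the GI50 in parental MCF-7. GI50 values are mean ± SD of at least three experiments.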

| SMILES | inhibition [1] | inhibition [2] [%] | further results |
| --- | --- | --- | --- |
| COc1ccc2c(ccc3c4ccccc4c(=O)n(CCN(C)C)c23)c1 | 20% | 0 | – |
| COc1ccc2c(c1)c(=O)n(CCN(C)C)c1c3cc4c(cc3ccc21)OCO4 | Active | 0 | – |
| COc1cc2c(ccc3c4cc(OC)c(OC)cc4c(=O)n(CCN(C)C)c23)cc1O | 20% | – | – |
| CC[C@@]1(O)C(=O)OCc2c1cc1n(c2=O)Cc2cc3ccccc3nc2-1 [CAMPTOTHECIN] | – | – | GI50 (MCF7 [4]): 3210 nM; GI50 (HCT-116): 50 nM; GI50 (MCF7 [3]): 350 nM; GI50 (A549): 310 nM |
| CN(C)CCn1c(=O)c2cc3c(cc2c2ccc4ccccc4c21)OCO3 | 25% | – | – |
| COc1cc2c(cc1OC(C)C)c(=O)n(CCN(C)C)c1c3cc4c(cc3ccc21)OCO4 | inactive | 0 | – |
| COc1cc2c(cc1O)c(=O)n(CCN(C)C)c1c3cc4c(cc3ccc21)OCO4 | 20% | – | – |
| COc1cc2ccc3c4cc(OC)c(OC)cc4c(=O)n(CCN(C)C)c3c2cc1OC | < 20% | – | – |
| COc1ccc2c(c1OC)c(=O)n(CCN(C)C)c1c3cc4c(cc3ccc21)OCO4 | inactive | 0 | – |
| CN(C)CCn1c(=O)c2ccccc2c2ccc3ccccc3c21 | 20% | 0 | – |
| CN(C)CCn1c(=O)c2cc(F)ccc2c2ccc3cc4c(cc3c21)OCO4 | 75% | 0 | GI50 (A549): 7870 nM |
| COc1ccc2c(c1O)c(=O)n(CCN(C)C)c1c3cc4c(cc3ccc21)OCO4 | 20% | – | – |
| CN(C)CCn1c(=O)c2cc(O)c(O)cc2c2ccc3cc4c(cc3c21)OCO4 | 20% | 0 | GI50 (DU-145): > 100000 nM |
| CN(C)CCn1c(=O)c2cc(F)c(F)cc2c2ccc3ccccc3c21 | 50% | 0 | – |
| CN(C)CCn1c(=O)c2c3c(ccc2c2ccc4ccccc4c21)OCO3 | 20% | – | – |
| COc1ccc2ccc3c4ccccc4c(=O)n(CCN(C)C)c3c2c1 | 20% | 0 | – |

| SMILES | inhibition [1] | inhibition [2] [%] | further results |
| --- | --- | --- | --- |
| COc1cc2ccccc2c2c1c1ccccc1c(=O)n2CCN(C)C | inactive | 0 | – |
| CN(C)CCn1c(=O)c2ccc(F)cc2c2ccc3cc4c(cc3c21)OCO4 | 50% | 0 | – |
| COc1cc2ccc3c4ccc5c(c4c(=O)n(CCN(C)C)c3c2cc1OC)OCO5 | 20% | 0 | – |
| CN(C)CCn1c(=O)c2ccccc2c2ccc3cc4c(cc3c21)OCO4 | 20% | 0 | – |
| CN(C)CCn1c(=O)c2cc3c(cc2c2ccc4cc5c(cc4c21)OCO5)OCO3 | 20% | – | – |
| COc1cc2c(=O)n(CCN(C)C)c3c4cc5c(cc4ccc3c2cc1OC(C)C)OCO5 | 20% | 0 | GI50 (HCT-116): 900 nM |
| COc1cccc2c1c(=O)n(CCN(C)C)c1c3ccccc3ccc21 | inactive | – | – |
| COc1cc2c(=O)n(CCN(C)C)c3c4cc5c(cc4ccc3c2cc1OC)OCO5 | – | – | RatioGI50 [5]: 19.9; GI50 (MCF7 [4]): 7420 nM; GI50 (HCT-116): 140 nM; GI50 (MCF7 [3]): 200 nM; GI50 (A549): 320 nM; GI50 (DU-145): 78 nM |
| COc1cc2c(=O)n(CCN(C)C)c3c4cc5c(cc4ccc3c2cc1O)OCO5 | 20% | 0 | GI50 (MCF7 [3]): > 100000 nM; GI50 (A549): > 100000 nM |
| CN(C)CCn1c(=O)c2ccc(C(F)(F)F)cc2c2ccc3cc4c(cc3c21)OCO4 | 50% | 0 | GI50 (DU-145): 1000 nM |
| CN(C)CCn1c(=O)c2cc([N+](=O)[O-])ccc2c2ccc3cc4c(cc3c21)OCO4 | 75% | 0 | – |
| COc1ccc2c(c1)c(=O)n(CCN(C)C)c1c3ccccc3ccc21 | 20% | – | – |
| COc1cccc2c1c(=O)n(CCN(C)C)c1c3cc4c(cc3ccc21)OCO4 | 20% | 0 | – |
| CN(C)CCn1c(=O)c2ccccc2c2ccc3cc(Br)ccc3c21 | 20% | 0 | – |
| COc1cc2c(=O)n(CCN(C)C)c3c4ccccc4ccc3c2cc1OC | 25% | – | – |

Now from value to compound, other results behind:

| inhibition [1] | inhibition [2] [%] | SMILES | further results |
| --- | --- | --- | --- |
| 20% | – | COc1cc2ccc3c4ccccc4c(=O)n(CCN(C)C)c3c2cc1OC | – |
| 75% | 0 | CN(C)CCn1c(=O)c2ccc(Cl)cc2c2ccc3cc4c(cc3c21)OCO4 | – |
| 75% | 0 | COc1ccc2c(=O)n(CCN(C)C)c3c4cc5c(cc4ccc3c2c1)OCO5 | GI50 (MCF7 [3]): 200 nM |
| 20% | 0 | COc1cccc2c1ccc1c3ccccc3c(=O)n(CCN(C)C)c21 | – |
| inactive | 0 | COc1cc2ccc3c4ccc(OC)c(OC)c4c(=O)n(CCN(C)C)c3c2cc1OC | GI50 (HCT-116): > 100000 nM |
| 20% | 0 | CN(C)CCn1c(=O)c2cc(O)ccc2c2ccc3ccccc3c21 | – |
| < 20% | 0 | COc1cc2ccc3c4cc(OC)c(OC)cc4c(=O)n(CCN(C)C)c3c2cc1O | – |
| 20% | – | COc1ccc2c(=O)n(CCN(C)C)c3c4ccccc4ccc3c2c1 | – |
| inactive | 0 | COc1cccc2ccc3c4ccccc4c(=O)n(CCN(C)C)c3c12 | – |
| inactive | 0 | COc1cccc2c(=O)n(CCN(C)C)c3c4ccccc4ccc3c12 | – |
| inactive | 0 | CN(C)CCn1c(=O)c2cc(Br)ccc2c2ccc3cc4c(cc3c21)OCO4 | – |
| < 20% | – | COc1cc2c3ccccc3c(=O)n(CCN(C)C)c2c2ccccc12 | – |
| 50% | 0 | COc1cc2c(=O)n(CCN(C)C)c3c4cc(O)c(O)cc4ccc3c2cc1OC | – |
| inactive | 0 | COc1cc2ccc3c4c(OC)c(OC)ccc4c(=O)n(CCN(C)C)c3c2cc1OC | GI50 (HCT-116): > 100000 nM; GI50 (MCF7 [3]): > 100000 nM; GI50 (DU-145): > 100000 nM |
| inactive | 0 | COc1ccc2c(=O)n(CCN(C)C)c3c4ccccc4ccc3c2c1OC | – |
| inactive | 0 | COc1ccc2c(=O)n(CCN(C)C)c3c4cc5c(cc4ccc3c2c1O)OCO5 | GI50 (MCF7 [3]): > 100000 nM |
| < 20% | – | COc1cc2ccc3c4cc5c(cc4c(=O)n(CCN(C)C)c3c2cc1OC)OCO5 | – |
| inactive | 0 | COc1ccc2c(c1OC)c(=O)n(CCN(C)C)c1c3ccccc3ccc21 | – |
| 75% | 0 | CN(C)CCn1c(=O)c2cc(F)c(F)cc2c2ccc3cc4c(cc3c21)OCO4 | – |
| inactive | 0 | COc1ccc2c(=O)n(CCN(C)C)c3c4cc5c(cc4ccc3c2c1OC)OCO5 | – |
| 20% | – | CN(C)CCn1c(=O)c2c3c(ccc2c2ccc4cc5c(cc4c21)OCO5)OCO3 | – |

From ChEMBL document CHEMBL5038587, “Synthesis of Methoxy-, Methylenedioxy-, Hydroxy-, and Halo-Substituted Benzophenanthridinone Derivatives as DNA Topoisomerase IB (TOP1) and Tyrosyl-DNA Phosphodiesterase 1 (TDP1) Inhibitors and Their Biological Activity for Drug-Resistant Cancer” (J Med Chem, 2021)
